Test results taken from ChEMBL document CHEMBL1142995, “Probing the pharmacophore of ginkgolides as glycine receptor antagonists” (J Med Chem, 2007).

Legend:
Type in all cases: cell-based
[1] = molecular target: T1, Glycine receptor subunit alpha-2 (Homo sapiens, UniProt P23416); test: Activity at human alpha-2GlyR expressed in HEK293 cells by FMP assay
T1 sequence (P23416 whole entry): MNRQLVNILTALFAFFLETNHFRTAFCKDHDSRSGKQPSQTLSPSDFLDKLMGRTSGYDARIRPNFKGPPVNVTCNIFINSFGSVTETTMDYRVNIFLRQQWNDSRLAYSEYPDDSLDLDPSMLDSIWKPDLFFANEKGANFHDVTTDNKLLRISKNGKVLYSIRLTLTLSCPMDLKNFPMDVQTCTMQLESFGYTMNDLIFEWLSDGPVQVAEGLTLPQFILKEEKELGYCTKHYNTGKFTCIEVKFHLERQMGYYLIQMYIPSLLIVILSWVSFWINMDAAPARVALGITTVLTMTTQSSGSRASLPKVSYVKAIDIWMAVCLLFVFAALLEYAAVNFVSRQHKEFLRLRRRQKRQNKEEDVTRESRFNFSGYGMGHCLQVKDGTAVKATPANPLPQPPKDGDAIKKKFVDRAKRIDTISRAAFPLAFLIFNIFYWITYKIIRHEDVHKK
Procedure, shortened: (§1)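 Stable HEK293 lines (α1: G418; α1β: G418 + hygromycin B; α2: hygromycin B) plated on poly-D-lysine 16-24 h. Loaded with FMP dye in HBSS/20 mM HEPES pH 7.4, antagonist present, 30 min at 37 °C. Fluorescence ex 530/em 560 nm read up to 1 min after glycine: 200 µM (α1, α1β) or 500 µM (α2). Duplicates, ≥3 experiments; IC50 from maximal responses.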

[2] = molecular target: T2, Glycine receptor subunit alpha-1 (Homo sapiens, UniProt P23415); test: Activity at human alpha-1-beta-GlyR expressed in HEK293 cells by FMP assay; procedure, shortened: as §1
T2 sequence (P23415 whole entry): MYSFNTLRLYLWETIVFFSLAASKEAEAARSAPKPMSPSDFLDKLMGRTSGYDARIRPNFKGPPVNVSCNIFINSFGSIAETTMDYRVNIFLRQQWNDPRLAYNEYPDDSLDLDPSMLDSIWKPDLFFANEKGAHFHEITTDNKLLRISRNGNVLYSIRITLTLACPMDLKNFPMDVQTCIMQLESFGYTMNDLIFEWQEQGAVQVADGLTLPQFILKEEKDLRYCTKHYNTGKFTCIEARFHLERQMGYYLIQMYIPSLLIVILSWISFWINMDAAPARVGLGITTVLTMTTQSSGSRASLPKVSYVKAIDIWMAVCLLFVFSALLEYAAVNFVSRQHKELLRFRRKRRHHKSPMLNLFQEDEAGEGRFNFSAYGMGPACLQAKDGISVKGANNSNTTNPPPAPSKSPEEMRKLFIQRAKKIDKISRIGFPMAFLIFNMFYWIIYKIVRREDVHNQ

[3] = molecular target: T2, Glycine receptor subunit alpha-1; test: Activity at human alpha-1GlyR expressed in HEK293 cells assessed as inhibition of 30 uM glycine-induced current by whole-cell patch clamp experiment
Procedure, shortened: (§2)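 α1 GlyR-HEK293 cells, whole-cell patch clamp. Antagonist co-applied with 30 or 3000 µM glycine by gravity perfusion. Peak current normalised to that glycine concentration alone and fitted to Hill equation for IC50 and slope. Mean with 95% CI, 5 cells per glycine concentration.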

[4] = molecular target: T2, Glycine receptor subunit alpha-1; test: Activity at human alpha-1GlyR expressed in HEK293 cells assessed as inhibition of 300 uM glycine-induced current by whole-cell patch clamp experiment
[5] = molecular target: T2, Glycine receptor subunit alpha-1; test: Activity at human alpha-1GlyR expressed in HEK293 cells by FMP assay; procedure, shortened: as §1
[6] = molecular target: T2, Glycine receptor subunit alpha-1; test: Activity at human alpha1GlyR expressed in HEK293 cells assessed as inhibition of 3000 uM glycine-induced current by whole-cell patch clamp experiment; procedure, shortened: as §2

C[C@@H]1C(=O)O[C@H]2[C@H](O)[C@]34[C@@H]5OC(=O)[C@]3(O[C@@H]3OC(=O)[C@H](O)[C@@]34[C@H](C(C)(C)C)[C@H]5O)[C@@]12O [GINKGOLIDE C]
IC50 [1]: 8.2 µM
IC50 [2]: 2.4 µM
IC50 [3]: 2.4 µM
IC50 [4]: 1.7 µM
IC50 [5]: 4.7 µM
IC50 [6]: 5.9 µM
